Test results from ChEMBL document CHEMBL2380254, “Optimization of tocotrienols as antiproliferative and antimigratory leads” (Eur J Med Chem, 2013).

Columns and labels:
Type in all cases: functional
MOLT-4 = test: Growth inhibition of human MOLT4 cells after 48 hrs by sulforhodamine B assay; conditions: MOLT-4, 48 h
Outline: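 NCI-60 suspension lines in RPMI 1640 with 5% FBS and 2 mM L-glutamine, preincubated 24 h. A five-concentration 10-fold series (0.001–100 µM) was given for 48 h at 37 °C. Settled cells were fixed with 80% TCA (16% final), stained with SRB, and read at 515 nm. GI50 was taken where 100×(T−T0)/(C−T0)=50, with T0 plates fixed at drug addition.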

OVCAR-3 = test: Growth inhibition of human OVCAR3 cells after 48 hrs by sulforhodamine B assay; conditions: OVCAR-3, 48 h
Outline: (§1)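 NCI-60 panel cells grown in RPMI 1640 with 5% FBS and 2 mM L-glutamine, seeded at 5000–40,000 cells/well and preincubated 24 h. Five 10-fold dilutions (0.001–100 µM) from DMSO stocks were added for 48 h at 37 °C. Adherent cells were fixed with cold TCA (10% final) for 60 min at 4 °C, stained with 0.4% SRB, and read at 515 nm. GI50 was set where 100×(T−T0)/(C−T0)=50.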

KM12 = test: Growth inhibition of human KM12 cells assessed as cell growth at 10 uM after 48 hrs by sulforhodamine B assay; conditions: KM12, 48 h, read-out: Activity
Outline: (§2)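 NCI-60 single-dose screen at 10 µM: cells in RPMI 1640 with 5% FBS, preincubated 24 h, then exposed 48 h at 37 °C. TCA fixation (16% final for suspension cells), SRB staining, absorbance 515 nm. Percent growth relative to time-zero and untreated control plates; negative values indicate cell kill.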

A549 = test: Growth inhibition of human A549/ATCC cells assessed as cell growth at 10 uM after 48 hrs by sulforhodamine B assay; conditions: A549, 48 h, read-out: Activity; outline: as §2
COLO 205 = test: Growth inhibition of human COLO205 cells assessed as cell growth at 10 uM after 48 hrs by sulforhodamine B assay; conditions: COLO 205, 48 h, read-out: Activity; outline: as §2
SR = test: Growth inhibition of human SR cells after 48 hrs by sulforhodamine B assay
Outline: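 Suspension leukemia line in RPMI 1640 with 5% FBS and 2 mM L-glutamine, NCI-60 five-dose format ([…]), 48 h at 37 °C. Settled cells were fixed with 80% TCA (final 16%), stained with SRB and read at 515 nm. GI50 is where 100×(T−T0)/(C−T0)=50, with T0 measured at dosing.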

UACC-257 [1] = test: Growth inhibition of human UACC257 cells after 48 hrs by sulforhodamine B assay; conditions: UACC-257, 48 h
Outline: (§3)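 NCI-60 five-dose screen. Cells were grown in RPMI 1640 with 5% FBS and 2 mM L-glutamine, plated at 5000–40,000 cells/well and incubated 24 h before dosing, with T0 plates TCA-fixed. DMSO stocks were diluted to doses of […] and exposed 48 h at 37 °C, 5% CO2. Cells were fixed with cold TCA (final 10%, 60 min, 4 °C), stained with 0.4% SRB in 1% acetic acid for 10 min, solubilized in 10 mM trizma base and read at 515 nm. GI50 is where 100×(T−T0)/(C−T0)=50.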

IGROV-1 [2] = test: Growth inhibition of human IGROV1 cells after 48 hrs by sulforhodamine B assay; conditions: IGROV-1, 48 h
Outline: (§4)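 NCI-60 screen: cells in RPMI 1640 with 5% FBS and 2 mM glutamine, 5000–40,000 cells/well, preincubated 24 h. Five concentrations (10-fold dilutions; 100 to 0.001 µM) applied for 48 h at 37 °C. TCA fixation, SRB stain, absorbance at 515 nm. Time-zero plates included; GI50 where 100×(T−T0)/(C−T0)=50.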

SF-268 [3] = test: Growth inhibition of human SF268 cells assessed as cell growth at 10 uM after 48 hrs by sulforhodamine B assay; conditions: SF-268, 48 h, read-out: Activity
Outline: (§5)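 Single-dose NCI-60 screen: adherent cells in RPMI 1640 with 5% FBS were exposed to 10 µM for 48 h at 37 °C after a 24 h preincubation. They were fixed in situ with cold TCA (10% final), stained with 0.4% SRB in 1% acetic acid, solubilized in 10 mM Tris base, and read at 515 nm. Percent growth was taken relative to time-zero and control plates.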

UACC-257 [4] = test: Growth inhibition of human UACC257 cells assessed as cell growth at 10 uM after 48 hrs by sulforhodamine B assay; conditions: UACC-257, 48 h, read-out: Activity
Outline: (§6)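 Single-dose NCI-60 test at 10 µM. Cells were grown in RPMI 1640 with 5% FBS and 2 mM L-glutamine, preincubated 24 h, with T0 plates TCA-fixed. Exposure was 48 h at 37 °C, 5% CO2. Cells were fixed with cold TCA (final 10%, 4 °C, 60 min), stained with SRB and read at 515 nm. Percent growth was taken relative to T0 and untreated control; negative values denote cell kill.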

TK-10 = test: Growth inhibition of human TK10 cells after 48 hrs by sulforhodamine B assay; conditions: TK-10, 48 h; outline: as §3
SK-OV-3 = test: Growth inhibition of human SKOV3 cells assessed as cell growth at 10 uM after 48 hrs by sulforhodamine B assay; conditions: SK-OV-3, 48 h, read-out: Activity; outline: as §6
SF-268 [5] = test: Growth inhibition of human SF268 cells after 48 hrs by sulforhodamine B assay; conditions: SF-268, 48 h; outline: as §1
786-0 = test: Growth inhibition of human 786-0 cells assessed as cell growth at 10 uM after 48 hrs by sulforhodamine B assay; conditions: 786-0, 48 h, read-out: Activity; outline: as §2
BT-549 = test: Growth inhibition of human BT549 cells assessed as cell growth at 10 uM after 48 hrs by sulforhodamine B assay; conditions: BT-549, 48 h, read-out: Activity; outline: as §2
MDA-MB-231 = test: Growth inhibition of human MDA-MB-231 cells after 48 hrs by sulforhodamine B assay; conditions: MDA-MB-231, 48 h; outline: as §1
[6] = Growth inhibition of human EKVX cells assessed as cell growth at 10 uM after 48 hrs by sulforhodamine B assay; conditions: read-out: Activity; outline: as §2
Malme-3M = test: Growth inhibition of human MALME-3M cells assessed as cell growth at 10 uM after 48 hrs by sulforhodamine B assay; conditions: read-out: Activity; outline: as §5
NCI-H322M = test: Growth inhibition of human NCI-H322M cells after 48 hrs by sulforhodamine B assay; outline: as §1
NCI-H522 = test: Growth inhibition of human NCI-H522 cells after 48 hrs by sulforhodamine B assay; conditions: NCI-H522, 48 h; outline: as §1
A498 = test: Growth inhibition of human A498 cells after 48 hrs by sulforhodamine B assay; conditions: A498, 48 h; outline: as §4
HCT-116 = test: Growth inhibition of human HCT116 cells after 48 hrs by sulforhodamine B assay; conditions: HCT-116, 48 h; outline: as §4
IGROV-1 [7] = test: Growth inhibition of human IGROV1 cells assessed as cell growth at 10 uM after 48 hrs by sulforhodamine B assay; conditions: IGROV-1, 48 h, read-out: Activity; outline: as §2

Row | Compound | GI50 (MOLT-4) [µM] | GI50 (OVCAR-3) [µM] | growth at 10 µM (KM12) [%] | growth at 10 µM (A549) [%] | growth at 10 µM (COLO 205) [%] | GI50 (SR) [µM] | GI50 (UACC-257 [1]) [µM] | GI50 (IGROV-1 [2]) [µM] | growth at 10 µM (SF-268 [3]) [%] | growth at 10 µM (UACC-257 [4]) [%] | GI50 (TK-10) [µM] | growth at 10 µM (SK-OV-3) [%] | GI50 (SF-268 [5]) [µM] | growth at 10 µM (786-0) [%] | growth at 10 µM (BT-549) [%] | GI50 (MDA-MB-231) [µM] | growth at 10 µM [6] [%] | growth at 10 µM (Malme-3M) [%] | GI50 (NCI-H322M) [µM] | GI50 (NCI-H522) [µM] | other results
1 | COc1ccc(CCN2COc3cc(C)c4c(c3C2)CC[C@@](C)(CC/C=C(\C)CC/C=C(\C)CCC=C(C)C)O4)cc1OC | 2.32 | 2 | -82.6 | 58.4 | -72.5 | 2.3 | 5.58 | 2.08 | -75.2 | 71.8 | 3.08 | 92.8 | 2.13 | 49.3 | 105 | 1.94 | 85.5 | 72.9 | 2.71 | 2.08 | GI50 (A498): 1.8 µM; GI50 (HCT-116): 1.76 µM; growth at 10 µM (IGROV-1 [7]): 31.8%
2 | CC(C)=CCC/C(C)=C/CC/C(C)=C/CC[C@]1(C)CCc2c3c(c(C)c(C)c2O1)OCN(CCCCO)C3 | 3.46 | 3.85 | 27.3 | 70 | -16 | 2.47 | 1.73 | 6.53 | 75.2 | 112 | > 10 | 76.9 | > 10 | 72.8 | 104 | 2.34 | 108 | 93.3 | > 10 | > 10 | GI50 (A498): > 10 µM; GI50 (HCT-116): 2 µM; growth at 10 µM (IGROV-1 [7]): 48.2%
3 | CC(C)=CCC/C(C)=C/CC/C(C)=C/CC[C@]1(C)CCc2c3c(cc(C)c2O1)OCN(CCCCO)C3 | 16.2 | 17.2 | -89.5 | -37.7 | -76.8 | 7.26 | 11.4 | 14.8 | -70.5 | 98.1 | 15.4 | 26.4 | 17.7 | -49.2 | 88.2 | 17.9 | 85.4 | 51.2 | 17.2 | 21.9 | GI50 (A498): 14.8 µM; GI50 (HCT-116): 16 µM; growth at 10 µM (IGROV-1 [7]): -15.1%
4 | CC(C)=CCC/C(C)=C/CC/C(C)=C/CC[C@]1(C)CCc2c3c(cc(C)c2O1)OCN(CCCCCO)C3 | 5.87 | 6.71 | 13 | 36.1 | 3.96 | 4 | 6.97 | 6.18 | 48.5 | 83.8 | 5.98 | 96.9 | 7.13 | 81.2 | 110 | 5.87 | 90.5 | 116 | 6.35 | 7.08 | GI50 (A498): 5.76 µM; GI50 (HCT-116): 5.25 µM; growth at 10 µM (IGROV-1 [7]): 53.1%
